Assays:
[1] = molecular target: T1, Ephrin type-B receptor 4 (Homo sapiens) (UniProt P54760); assay: Competitive binding affinity to EPHB4 (unknown origin) at 10 uM in presence of ATP relative to control
T1 sequence (whole entry): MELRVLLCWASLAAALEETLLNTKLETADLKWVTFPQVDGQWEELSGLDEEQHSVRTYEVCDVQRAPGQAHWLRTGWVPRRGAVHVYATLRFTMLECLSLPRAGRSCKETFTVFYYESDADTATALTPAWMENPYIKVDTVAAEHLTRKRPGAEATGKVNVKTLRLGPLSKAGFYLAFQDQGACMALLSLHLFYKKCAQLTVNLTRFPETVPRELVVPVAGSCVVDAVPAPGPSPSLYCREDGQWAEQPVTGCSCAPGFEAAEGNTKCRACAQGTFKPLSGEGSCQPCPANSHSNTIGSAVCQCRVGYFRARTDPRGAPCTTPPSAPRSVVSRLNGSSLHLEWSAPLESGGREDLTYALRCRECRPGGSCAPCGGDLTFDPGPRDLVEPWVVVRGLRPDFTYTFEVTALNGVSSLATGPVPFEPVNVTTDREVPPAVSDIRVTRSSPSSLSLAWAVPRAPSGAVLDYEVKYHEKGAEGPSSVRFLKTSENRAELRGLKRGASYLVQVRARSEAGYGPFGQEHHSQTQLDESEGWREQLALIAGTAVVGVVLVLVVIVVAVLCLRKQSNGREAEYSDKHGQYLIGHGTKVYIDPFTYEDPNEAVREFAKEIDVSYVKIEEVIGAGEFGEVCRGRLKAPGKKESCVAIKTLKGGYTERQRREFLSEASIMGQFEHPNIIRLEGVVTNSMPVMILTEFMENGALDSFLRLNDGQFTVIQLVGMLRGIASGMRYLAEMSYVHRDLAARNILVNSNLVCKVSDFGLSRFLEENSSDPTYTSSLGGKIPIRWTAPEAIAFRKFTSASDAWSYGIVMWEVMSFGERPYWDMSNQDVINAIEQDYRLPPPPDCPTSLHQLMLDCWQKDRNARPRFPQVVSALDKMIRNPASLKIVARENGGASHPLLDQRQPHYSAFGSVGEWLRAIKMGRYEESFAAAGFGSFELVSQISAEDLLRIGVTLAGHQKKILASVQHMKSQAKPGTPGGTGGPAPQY
Procedure, shortened: (§1)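 In vitro ATP-site competition binding assay, part of profiling against a diverse panel of 128 kinases. Each compound was tested at a single concentration of 10 µM. Kinome selectivity was summarized as S15 selectivity scores.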

[2] = molecular target: Casein kinase I isoform gamma-1 (Homo sapiens) (UniProt Q9HCP0); assay: Competitive binding affinity to CSNK1G1 (unknown origin) at 10 uM in presence of ATP relative to control
Sequence of Casein kinase I isoform gamma-1 (Homo sapiens) (Q9HCP0 whole entry, looked up, canonical isoform): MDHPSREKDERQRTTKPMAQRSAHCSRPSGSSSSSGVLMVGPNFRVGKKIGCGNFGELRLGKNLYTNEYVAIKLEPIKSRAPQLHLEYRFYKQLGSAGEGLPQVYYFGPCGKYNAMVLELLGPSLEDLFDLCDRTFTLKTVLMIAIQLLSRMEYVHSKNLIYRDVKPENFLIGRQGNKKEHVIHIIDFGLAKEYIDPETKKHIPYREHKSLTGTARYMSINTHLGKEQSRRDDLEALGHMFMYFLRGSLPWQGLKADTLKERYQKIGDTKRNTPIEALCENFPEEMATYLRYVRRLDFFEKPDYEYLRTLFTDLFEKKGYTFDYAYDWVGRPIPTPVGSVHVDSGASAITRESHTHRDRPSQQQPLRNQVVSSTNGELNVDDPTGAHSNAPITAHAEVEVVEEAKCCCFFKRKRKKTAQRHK

[3] = molecular target: STE20-like serine/threonine-protein kinase (Homo sapiens) (UniProt Q9H2G2); assay: Competitive binding affinity to SLK (unknown origin) at 10 uM in presence of ATP relative to control
Sequence of STE20-like serine/threonine-protein kinase (Homo sapiens) (Q9H2G2 whole entry, looked up): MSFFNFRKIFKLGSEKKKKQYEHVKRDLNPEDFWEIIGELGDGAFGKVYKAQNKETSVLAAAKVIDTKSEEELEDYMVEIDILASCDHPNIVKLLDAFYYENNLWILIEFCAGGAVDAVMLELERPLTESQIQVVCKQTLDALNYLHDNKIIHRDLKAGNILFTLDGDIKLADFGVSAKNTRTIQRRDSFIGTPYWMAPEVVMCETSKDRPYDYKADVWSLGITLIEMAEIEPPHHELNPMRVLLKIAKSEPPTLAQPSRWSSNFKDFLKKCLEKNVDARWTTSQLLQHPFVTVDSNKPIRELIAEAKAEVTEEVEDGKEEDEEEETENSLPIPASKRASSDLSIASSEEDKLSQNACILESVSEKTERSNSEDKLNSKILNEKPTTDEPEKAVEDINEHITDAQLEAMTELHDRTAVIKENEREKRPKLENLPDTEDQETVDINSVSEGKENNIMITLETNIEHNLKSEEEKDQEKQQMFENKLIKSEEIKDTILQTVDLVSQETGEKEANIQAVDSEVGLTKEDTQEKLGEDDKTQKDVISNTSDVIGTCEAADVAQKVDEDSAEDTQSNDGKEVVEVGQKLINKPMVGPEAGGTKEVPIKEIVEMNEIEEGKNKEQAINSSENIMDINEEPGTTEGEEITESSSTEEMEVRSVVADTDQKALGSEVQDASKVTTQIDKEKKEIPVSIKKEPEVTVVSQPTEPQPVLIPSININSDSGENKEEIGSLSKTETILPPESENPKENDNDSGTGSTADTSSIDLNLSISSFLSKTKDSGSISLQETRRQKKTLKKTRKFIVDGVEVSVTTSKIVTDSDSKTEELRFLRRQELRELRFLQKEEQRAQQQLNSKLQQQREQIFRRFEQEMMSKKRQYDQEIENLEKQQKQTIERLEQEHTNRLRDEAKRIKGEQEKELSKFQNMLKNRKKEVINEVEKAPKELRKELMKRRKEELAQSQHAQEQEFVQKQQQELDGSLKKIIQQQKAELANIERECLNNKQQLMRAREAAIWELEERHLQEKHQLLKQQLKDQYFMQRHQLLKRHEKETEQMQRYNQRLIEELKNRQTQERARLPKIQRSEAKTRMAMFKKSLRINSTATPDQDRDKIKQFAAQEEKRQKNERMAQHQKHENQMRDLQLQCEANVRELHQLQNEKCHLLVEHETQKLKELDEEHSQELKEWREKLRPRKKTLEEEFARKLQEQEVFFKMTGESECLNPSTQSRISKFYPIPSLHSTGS
Procedure, shortened: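 In vitro ATP-site competition binding assay across a diverse panel of 128 kinases, with compound tested at a single concentration. Kinase selectivity scores (S15) were calculated from the panel profiles.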

[4] = molecular target: Platelet-derived growth factor receptor beta (Homo sapiens, UniProt P09619); assay: Competitive binding affinity to PDGFRB (unknown origin) at 10 uM in presence of ATP relative to control
Procedure, shortened: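 In vitro ATP-site competition binding assay across a diverse panel of 128 kinases, with each compound tested at a single concentration. Kinase binding is expressed relative to control.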

[5] = molecular target: Mitogen-activated protein kinase kinase kinase kinase 5 (Homo sapiens) (UniProt Q9Y4K4); assay: Competitive binding affinity to MAP4K5 (unknown origin) at 10 uM in presence of ATP relative to control; procedure, shortened: as §1
[6] = molecular target: Tyrosine-protein kinase Lyn (Homo sapiens) (UniProt P07948); assay: Competitive binding affinity to LYN (unknown origin) at 10 uM in presence of ATP relative to control; procedure, shortened: as §1
Sequence of Tyrosine-protein kinase Lyn (Homo sapiens) (P07948 2-512 limits assumed): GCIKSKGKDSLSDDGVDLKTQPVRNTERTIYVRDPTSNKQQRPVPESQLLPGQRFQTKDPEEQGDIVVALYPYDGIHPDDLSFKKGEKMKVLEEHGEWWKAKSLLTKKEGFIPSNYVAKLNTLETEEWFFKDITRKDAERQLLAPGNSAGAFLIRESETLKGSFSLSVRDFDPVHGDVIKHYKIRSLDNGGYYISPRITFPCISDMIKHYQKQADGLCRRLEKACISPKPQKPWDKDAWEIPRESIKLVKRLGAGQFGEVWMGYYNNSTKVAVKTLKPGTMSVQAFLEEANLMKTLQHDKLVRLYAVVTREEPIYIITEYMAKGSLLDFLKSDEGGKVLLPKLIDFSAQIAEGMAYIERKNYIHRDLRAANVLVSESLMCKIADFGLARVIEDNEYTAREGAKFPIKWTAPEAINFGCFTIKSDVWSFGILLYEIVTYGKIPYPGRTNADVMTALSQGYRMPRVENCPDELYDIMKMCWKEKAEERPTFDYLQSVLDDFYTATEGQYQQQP

[7] = molecular target: Tyrosine-protein kinase Lck (Homo sapiens) (UniProt P06239); assay: Competitive binding affinity to LCK (unknown origin) at 10 uM in presence of ATP relative to control; procedure, shortened: as §1
[8] = molecular target: Tyrosine-protein kinase JAK2 (Homo sapiens) (UniProt O60674); assay: Competitive binding affinity to JAK2 kinase domain 2 (unknown origin) at 10 uM in presence of ATP relative to control; procedure, shortened: as §1
Sequence of Tyrosine-protein kinase JAK2 (Homo sapiens) (O60674 whole entry, the tested form may be a part): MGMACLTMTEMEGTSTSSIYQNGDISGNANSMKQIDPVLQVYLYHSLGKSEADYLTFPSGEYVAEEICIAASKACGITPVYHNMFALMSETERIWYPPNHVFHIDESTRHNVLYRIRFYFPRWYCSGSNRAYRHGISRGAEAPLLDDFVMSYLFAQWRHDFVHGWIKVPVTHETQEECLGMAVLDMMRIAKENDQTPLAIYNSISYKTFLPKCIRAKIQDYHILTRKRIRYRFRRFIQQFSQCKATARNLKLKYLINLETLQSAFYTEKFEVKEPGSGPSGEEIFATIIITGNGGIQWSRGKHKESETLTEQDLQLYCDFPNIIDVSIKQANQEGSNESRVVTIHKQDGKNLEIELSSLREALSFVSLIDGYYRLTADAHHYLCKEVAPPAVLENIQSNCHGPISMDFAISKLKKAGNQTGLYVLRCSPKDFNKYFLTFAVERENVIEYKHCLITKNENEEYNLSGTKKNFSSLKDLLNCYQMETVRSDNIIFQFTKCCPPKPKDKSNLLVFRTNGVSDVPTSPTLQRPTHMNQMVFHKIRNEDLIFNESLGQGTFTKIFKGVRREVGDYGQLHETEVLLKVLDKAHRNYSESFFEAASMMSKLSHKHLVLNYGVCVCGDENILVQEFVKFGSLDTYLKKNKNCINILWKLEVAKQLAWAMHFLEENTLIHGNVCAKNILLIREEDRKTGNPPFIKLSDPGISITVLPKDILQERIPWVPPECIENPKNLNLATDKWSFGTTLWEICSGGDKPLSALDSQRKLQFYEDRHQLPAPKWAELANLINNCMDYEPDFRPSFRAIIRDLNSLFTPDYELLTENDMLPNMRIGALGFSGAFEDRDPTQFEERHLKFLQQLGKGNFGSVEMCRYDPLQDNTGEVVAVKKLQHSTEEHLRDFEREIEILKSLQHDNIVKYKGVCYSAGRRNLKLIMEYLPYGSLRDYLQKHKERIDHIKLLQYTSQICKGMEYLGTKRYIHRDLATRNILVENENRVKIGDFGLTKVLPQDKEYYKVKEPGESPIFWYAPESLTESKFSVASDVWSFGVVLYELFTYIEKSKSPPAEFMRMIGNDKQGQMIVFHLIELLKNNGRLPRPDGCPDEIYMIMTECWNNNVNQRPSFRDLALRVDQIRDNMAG

[9] = molecular target: Tyrosine-protein kinase JAK1 (Homo sapiens) (UniProt P23458); assay: Competitive binding affinity to JAK1 kinase domain 1 (unknown origin) at 10 uM in presence of ATP relative to control; procedure, shortened: as §1
[10] = molecular target: T2, Tyrosine-protein kinase ITK/TSK (Homo sapiens) (UniProt Q08881); assay: Competitive binding affinity to ITK (unknown origin) at 10 uM in presence of ATP relative to control; procedure, shortened: as §1
T2 sequence (whole entry): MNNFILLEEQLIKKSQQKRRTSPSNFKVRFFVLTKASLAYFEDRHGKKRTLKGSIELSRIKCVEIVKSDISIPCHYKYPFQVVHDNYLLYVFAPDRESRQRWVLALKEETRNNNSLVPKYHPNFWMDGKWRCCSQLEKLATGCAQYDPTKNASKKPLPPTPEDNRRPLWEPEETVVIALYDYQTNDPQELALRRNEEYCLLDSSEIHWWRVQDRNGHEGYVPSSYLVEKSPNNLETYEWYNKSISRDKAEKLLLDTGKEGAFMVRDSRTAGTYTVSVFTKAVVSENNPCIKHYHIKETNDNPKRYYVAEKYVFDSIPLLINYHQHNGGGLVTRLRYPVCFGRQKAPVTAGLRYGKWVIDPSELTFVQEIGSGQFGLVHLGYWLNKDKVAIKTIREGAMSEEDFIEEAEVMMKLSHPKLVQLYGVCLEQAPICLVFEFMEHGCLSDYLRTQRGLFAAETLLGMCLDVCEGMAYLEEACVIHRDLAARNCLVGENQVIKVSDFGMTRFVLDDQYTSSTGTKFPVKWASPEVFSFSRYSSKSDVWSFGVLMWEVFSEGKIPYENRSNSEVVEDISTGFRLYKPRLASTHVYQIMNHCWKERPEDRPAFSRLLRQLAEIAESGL

[11] = molecular target: Insulin receptor (Homo sapiens) (UniProt P06213); assay: Competitive binding affinity to INSR (unknown origin) at 10 uM in presence of ATP relative to control; procedure, shortened: as §1
Sequence of Insulin receptor (Homo sapiens) (P06213 28-758 limits assumed): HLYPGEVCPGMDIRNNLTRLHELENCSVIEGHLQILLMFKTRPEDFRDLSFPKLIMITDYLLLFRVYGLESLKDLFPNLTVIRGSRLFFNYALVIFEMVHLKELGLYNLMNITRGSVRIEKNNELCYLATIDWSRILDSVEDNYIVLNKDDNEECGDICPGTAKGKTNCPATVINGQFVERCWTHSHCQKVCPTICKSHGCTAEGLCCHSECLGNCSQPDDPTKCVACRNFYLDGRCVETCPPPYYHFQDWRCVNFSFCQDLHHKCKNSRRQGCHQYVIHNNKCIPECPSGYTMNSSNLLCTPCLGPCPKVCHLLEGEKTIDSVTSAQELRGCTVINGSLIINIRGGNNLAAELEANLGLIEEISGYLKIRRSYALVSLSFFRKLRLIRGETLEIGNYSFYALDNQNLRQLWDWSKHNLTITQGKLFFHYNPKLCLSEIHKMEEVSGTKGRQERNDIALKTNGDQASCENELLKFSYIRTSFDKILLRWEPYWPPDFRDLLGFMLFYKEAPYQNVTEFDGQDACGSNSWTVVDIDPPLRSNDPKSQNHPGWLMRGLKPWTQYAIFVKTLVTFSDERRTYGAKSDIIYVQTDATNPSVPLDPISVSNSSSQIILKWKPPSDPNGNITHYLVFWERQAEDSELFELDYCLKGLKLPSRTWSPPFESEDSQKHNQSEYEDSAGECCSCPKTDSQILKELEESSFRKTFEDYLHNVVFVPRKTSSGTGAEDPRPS
Sequence of Insulin receptor (Homo sapiens) (P06213 763-1382 limits assumed): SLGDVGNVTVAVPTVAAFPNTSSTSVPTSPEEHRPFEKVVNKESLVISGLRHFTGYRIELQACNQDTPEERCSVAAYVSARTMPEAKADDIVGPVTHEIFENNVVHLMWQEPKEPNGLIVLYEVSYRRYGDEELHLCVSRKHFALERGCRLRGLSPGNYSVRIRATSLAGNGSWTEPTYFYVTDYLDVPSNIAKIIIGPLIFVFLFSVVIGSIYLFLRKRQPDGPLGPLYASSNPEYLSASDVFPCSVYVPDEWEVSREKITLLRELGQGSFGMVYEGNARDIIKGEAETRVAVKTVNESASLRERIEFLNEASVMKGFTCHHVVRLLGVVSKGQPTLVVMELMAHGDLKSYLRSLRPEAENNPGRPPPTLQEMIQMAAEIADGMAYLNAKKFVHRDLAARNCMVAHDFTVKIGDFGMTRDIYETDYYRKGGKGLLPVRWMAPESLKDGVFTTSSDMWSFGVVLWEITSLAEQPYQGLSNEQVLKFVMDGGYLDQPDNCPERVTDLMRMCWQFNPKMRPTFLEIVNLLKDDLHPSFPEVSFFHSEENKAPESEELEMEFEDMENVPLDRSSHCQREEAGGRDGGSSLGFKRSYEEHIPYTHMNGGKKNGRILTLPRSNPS

An inhibition [1] of under 50%, an inhibition [2] of 97% and an inhibition [3] of under 50% were found for `O[C@H]1CC[C@H](Nc2nccc(-n3nnc4ccccc43)n2)CC1` in this work. For the same compound, the inhibition [4] was 91%, the inhibition [5] was under 50% and the inhibition [6] was under 50%. For the same compound, the inhibition [7] was 65%, the inhibition [8] was 72% and the inhibition [9] was under 50%. For the same compound, the inhibition [10] was under 50% and the inhibition [11] was under 50%.

An inhibition [4] of over 85% was found for `CS(=O)(=O)CCCOc1cccc2c1ccn2-c1ccnc(N[C@H]2CC[C@H](C(=O)N3CCC(O)CC3)CC2)n1` in this work.

An inhibition [1] of under 50%, an inhibition [2] of under 50% and an inhibition [3] of under 50% were found for `O[C@H]1CC[C@H](Nc2nccc(-n3ncc4ccccc43)n2)CC1` in this work. It also gave an inhibition [4] of 90%, an inhibition [5] of under 50% and an inhibition [6] of under 50%. It also gave an inhibition [7] of under 50%, an inhibition [8] of under 50% and an inhibition [9] of 88%. It also gave an inhibition [10] of under 50% and an inhibition [11] of under 50%.

An inhibition [1] of 100%, an inhibition [2] of 92% and an inhibition [3] of 99% were found for `O[C@H]1CC[C@H](Nc2nccc(-c3n[nH]c4ccccc34)n2)CC1` in this work. The inhibition [4] was 98%, the inhibition [5] was 99% and the inhibition [6] was under 50%. The inhibition [7] was 87%, the inhibition [8] was 96% and the inhibition [9] was 99%. It also gave an inhibition [10] of 96% and an inhibition [11] of 98%.

An inhibition [1] of under 50%, an inhibition [2] of under 50% and an inhibition [3] of under 50% were found for `O[C@H]1CC[C@H](Nc2nccc(-n3ccc4ccccc43)n2)CC1` in this work. It also gave an inhibition [4] of 67%, an inhibition [5] of under 50% and an inhibition [6] of under 50%. It also gave an inhibition [7] of under 50%, an inhibition [8] of under 50% and an inhibition [9] of under 50%. The inhibition [10] was under 50% and the inhibition [11] was under 50%.

An inhibition [1] of under 50%, an inhibition [2] of 75% and an inhibition [3] of under 50% were found for `O=C([C@H]1CC[C@H](Nc2nccc(-n3nnc4ccccc43)n2)CC1)N1CCOCC1` in this work. The inhibition [4] was 70%, the inhibition [5] was under 50% and the inhibition [6] was under 50%. The inhibition [7] was 70%, the inhibition [8] was under 50% and the inhibition [9] was under 50%. For the same compound, the inhibition [10] was under 50% and the inhibition [11] was under 50%.

An inhibition [1] of under 50%, an inhibition [2] of 100% and an inhibition [3] of under 50% were found for `N[C@H]1CC[C@H](Nc2nccc(-n3nnc4ccccc43)n2)CC1` in this work. For the same compound, the inhibition [4] was 95%, the inhibition [5] was under 50% and the inhibition [6] was under 50%. The inhibition [7] was 81%, the inhibition [8] was under 50% and the inhibition [9] was under 50%. For the same compound, the inhibition [10] was under 50% and the inhibition [11] was under 50%.

Reference: ChEMBL document CHEMBL2424622, “Development of amino-pyrimidine inhibitors of c-Jun N-terminal kinase (JNK): kinase profiling guided optimization of a 1,2,3-benzotriazole lead” (Bioorg Med Chem Lett, 2013)
